# The list is not random: actives were taken first. Their share in the collection is about 4%.
# Granule exo inh – LAMP-1 surface exposure blockers, TALL-104 cells – cell-based, flow cytometry, MLPCN library, primary screen; inhibition, % at 10 µM; AID 651702, 2012; actives 0.66% (n = 360,000); TALL-104 LAMP-1 surface exposure; cells stimulated with thapsigargin and PMA;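 active means inhibition above about 55%, limit read from the data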
# ABHD5-PLIN5 inh – ABHD5-PLIN5 interaction inhibitors, primary screen, cell lysate, split luciferase complementation, luminescence | Perilipin-5 (Homo sapiens) + 1-acylglycerol-3-phosphate O-acyltransferase ABHD5 (Homo … | Split G. princeps luciferase complementation, 4 h | inhibition, % at 4 µM | actives 0.78% (n = 360,000) | AID 602281, 2012;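 active means inhibition above the mean inhibition across every tested compound plus 3 SD, cut at about 22% in these data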;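 further: 0% = DMSO only wells and the 100% control is not disclosed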
# Target sequence (Q00G26 whole entry, looked up): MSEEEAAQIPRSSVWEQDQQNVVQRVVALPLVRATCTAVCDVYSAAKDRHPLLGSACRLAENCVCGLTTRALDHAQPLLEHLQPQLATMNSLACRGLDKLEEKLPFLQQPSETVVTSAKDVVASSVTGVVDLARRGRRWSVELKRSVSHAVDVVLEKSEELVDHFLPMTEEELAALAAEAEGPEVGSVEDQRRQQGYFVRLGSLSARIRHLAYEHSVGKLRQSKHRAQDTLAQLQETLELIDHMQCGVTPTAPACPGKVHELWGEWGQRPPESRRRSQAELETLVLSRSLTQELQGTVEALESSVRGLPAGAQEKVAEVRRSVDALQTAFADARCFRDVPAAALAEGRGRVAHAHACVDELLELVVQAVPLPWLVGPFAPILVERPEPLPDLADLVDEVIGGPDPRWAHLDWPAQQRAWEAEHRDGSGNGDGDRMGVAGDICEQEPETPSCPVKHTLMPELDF
# Target sequence (Q8WTS1 whole entry, looked up): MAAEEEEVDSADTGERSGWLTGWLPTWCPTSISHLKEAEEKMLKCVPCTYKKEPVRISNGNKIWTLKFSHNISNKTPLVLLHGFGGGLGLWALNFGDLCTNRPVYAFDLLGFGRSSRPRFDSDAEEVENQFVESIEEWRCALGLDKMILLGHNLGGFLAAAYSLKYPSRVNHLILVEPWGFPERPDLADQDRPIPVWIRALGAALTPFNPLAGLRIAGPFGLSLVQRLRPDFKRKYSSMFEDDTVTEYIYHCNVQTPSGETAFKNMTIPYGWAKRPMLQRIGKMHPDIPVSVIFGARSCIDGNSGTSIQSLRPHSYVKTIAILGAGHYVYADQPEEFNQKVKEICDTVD
# CHOP UPR activ – activators of apoptotic CHOP UPR arm, primary screen, cell-based, CHO-CHOP luciferase reporter, luminescence, uHTS | UPR activation; percent of tunicamycin response over DMSO baseline | actives 0.34% (n = 330,000) | activation, % at 10 µM;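 active means at 10 µM dose, activation of 40% or more, normalized to positive control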;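 further: 100% = tunicamycin at 10 µg/mL and 0% = DMSO alone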
#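 measured by = luciferase luminescence | assay system = CHO-CHOP cells, stable luciferase reporter of PERK-eIF2a-CHOP signalling | amount = 500 reporter cells seeded per well | timing = 6 h compound exposure at 37 °C after overnight seeding | controls = positive tunicamycin 10 µg/mL, negative DMSO alone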
# UPR XBP1 act – activators of adaptive XBP1 UPR arm, primary screen, cell-based, CHO-XBP1 luciferase reporter, luminescence, uHTS. IRE1-XBP1 UPR activation; percent of tunicamycin response, DMSO as zero. activation, % at 20 µM. actives 0.33% (n = 330,000);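 active means versus positive control, 20 µM dose yields 30% or more activation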;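 further: 100% = tunicamycin at 10 µg/mL and 0% = DMSO only wells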
#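 Assay system: CHO-XBP1 luciferase reporter cells; Schedule: 6 h treatment, 37 °C; Detection: glow luminescence from Steady-Glo reagent; Benchmarks: high control tunicamycin 10 µg/mL final, low control DMSO vehicle only.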
# Mdm2 MdmX PPI – inhibitors of human Mdm2-MdmX association, primary screen, cell-based, luminescence, split luciferase, SaOS-2, uHTS | AID 485346, 2010 | SaOS-2 split-luciferase Mdm2/MdmX complementation | inhibition, % at 8 µM | actives 3% (n = 330,000) | Protein Mdm4 (Homo sapiens) + E3 ubiquitin-protein ligase Mdm2 (Homo sapiens), …;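 active means inhibition of at least 50% at 8 µM in the primary screen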
# UPR XBP1 confirm – IRE1-XBP1 UPR arm activators, confirmation, cell-based, CHO-XBP1 luciferase reporter, luminescence, single concentration; shares compounds with UPR XBP1 act; activation, % at 20 µM; actives 63% (n = 1,000); AID 485299, 2010;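 active means reporter signal at least 30% of the positive control's activation in two or more of four replicate wells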;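 further: plate controls were DMSO negative control for no effect and tunicamycin 10 µg/mL positive control for full effect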
# Numbers without * were called inactive; x = no result given.
SMILES,Granule exo inh,ABHD5-PLIN5 inh,CHOP UPR activ,UPR XBP1 act,Mdm2 MdmX PPI,UPR XBP1 confirm
Cc1ccc(-c2csc(/C(C#N)=C/Nc3ccc4c(c3)OCCO4)n2)cc1,5,-4,3,33*,37,30
COc1cc(C(=O)Nc2cccc(C)n2)ccc1OCC(=O)N1CCOCC1,-2,9,0,0,-26,x
NS(=O)(=O)c1ccc(N/N=C2/CCCCC2C2CCCCC2)c([N+](=O)[O-])c1 (centres undefined),14,-13,4,55*,38,84*
COCCNc1nc2c(c(=O)n(Cc3ccc(OC)cc3)c(=O)n2C)n1C,0,-1,-4,2,-4,x
CCOC(=O)Nc1ccc2c(c1)N(C(=O)N1CCN(C)CC1)c1ccccc1S2,1,11,-1,-2,23,x
Cc1nn(CC(=O)Nc2cccc(O)c2)c(=O)c2ccccc12,-7,9,x,x,x,x
C/C(=C\c1ccc(N)cc1)c1nc2ccccc2[nH]1,-8,-2,6,1,-64,x
CC(=O)Oc1ccc(-c2ccc(C(=O)OCC(=O)N(C)CC(=O)Nc3ccccc3Cl)cc2)cc1,9,-1,7,123*,40,137*
CC(C)(C)N(Cc1ccccc1)C(=O)COC(=O)CNS(=O)(=O)c1ccc2ccccc2c1,-9,1,-3,-4,15,x
O=C1CN(C(=O)c2cccs2)c2ccccc2N1,-1,-1,-1,1,13,x
COc1ccc(-c2csc(N(CCCN(C)C)C(=O)c3ccccc3C)n2)cc1,17,11,-3,1,50,x
COc1ccc(/C=N\NC(=O)c2cc(O)c(O)c(O)c2)cc1COc1ccc(C(=O)OCC(C)C)cc1,3,6,5,41*,-3,25
O=c1c2cnn(-c3ccccc3)c2nc(-c2cccs2)n1-c1ccc(Cl)cc1,-2,3,0,4,1,x
N#C/C(=C/c1ccc(N2CCOCC2)o1)c1ccc(Br)cc1,67*,63*,4,1,-83,x
CCCCN1C(=O)/C(=C2/Sc3ccc(OC)cc3N2CC)SC1=S,1,6,8,94*,31,49*
CN(C)c1ccc(NC(=O)c2cn(-c3ccccc3)nc2-c2cccs2)cc1,1,6,5,0,10,x
O=C(Nc1ccc(O)c(-c2nc3ccccc3s2)c1)c1cc(=O)c2ccccc2o1,-1,6,1,42*,0,94*
CC(=O)c1ccc2noc(-c3cccc(C)c3)c2c1,-2,2,4,1,-23,x
CN(CC(=O)Nc1ccc(F)cc1)C(=O)COC(=O)c1ccc(=O)n(Cc2ccccc2)n1,-1,1,-2,-4,-6,x
O=C(c1cc(-c2ccccc2)nc2ccccc12)N1CCCC1,-13,6,3,4,-24,x
Cc1ccc(-c2csc(/C=C3\SC(C)C(=O)N3CC(=O)Nc3ccccc3F)n2)cc1 (centres undefined),19,-1,2,-1,47,x
CC(C)c1cccc(-c2ccc3c(c2)S(=O)(=O)c2cccc(C(=O)NC4CCCC4)c2C3=O)c1,6,7,13,33*,41,26

# From PubChem
